Test results from ChEMBL document CHEMBL3132745, “Synthesis and Antimicrobial Activities of His(2-aryl)-Arg and Trp-His(2-aryl) Classes of Dipeptidomimetics” (Medchemcomm, 2014).
≈ marks a conversion by molar mass, not a printed value. Values belong to the compound of their own block, whether it stands above or below them. Calls of active or inactive are those of the source.

Tests used:
[1] = system: Escherichia coli; test: Antibacterial activity against Escherichia coli ATCC 35218 assessed as growth inhibition after 16-20 hrs by CLSI method; type: functional, organism-based
[2] = Selectivity index, ratio of cytotoxicity against human BT549 cells to IC50 for Cryptococcus neoformans ATCC 90113; type: toxicity, cell-based, BT-549; conditions: read-out: Selectivity Index
[3] = system: Candida albicans; test: Antifungal activity against Candida albicans assessed as growth inhibition; type: functional, organism-based
[4] = system: SK-OV-3; test: Cytotoxicity against human SKOV3 cells assessed as cell viability after 48 hrs by neutral red uptake assay; type: cell-based; conditions: sk-ov-3, 48 h
Outline: (§1)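 Neutral red uptake assay on human cancer lines (SK-MEL, KB, BT-549, SK-OV-3) and noncancerous mammalian cells (VERO, LLC-PK1). Highest tested concentration was 10 µg/mL.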

[5] = Selectivity index, ratio of cytotoxicity against human SK-MEL cells to IC50 for Cryptococcus neoformans ATCC 90113; type: toxicity, cell-based; conditions: read-out: Selectivity Index
[6] = system: LLC-PK1; test: Cytotoxicity against pig LLC-PK1 cells assessed as cell viability after 48 hrs by neutral red uptake assay; type: cell-based, Sus scrofa; conditions: llc-pk1, 48 h; outline: as §1
[7] = Selectivity index, ratio of cytotoxicity against human KB cells to IC50 for Cryptococcus neoformans ATCC 90113; type: toxicity, cell-based; conditions: read-out: Selectivity Index
[8] = system: Cryptococcus neoformans; test: Antifungal activity against Cryptococcus neoformans ATCC 90113 assessed as growth inhibition after 70-74 hrs by CLSI method; type: functional, organism-based; conditions: Cryptococcus neoformans, ATCC 90113; for IC50: read-out: IC50
[9] = Selectivity index, ratio of cytotoxicity against african green monkey Vero cells to IC50 for Cryptococcus neoformans ATCC 90113; type: toxicity, cell-based; conditions: read-out: Selectivity Index
[10] = system: KB; test: Cytotoxicity against human KB cells assessed as cell viability after 48 hrs by neutral red uptake assay; type: cell-based; outline: as §1
[11] = system: Nakaseomyces glabratus; test: Antifungal activity against Candida glabrata assessed as growth inhibition; type: functional, organism-based
[12] = system: SK-MEL; test: Cytotoxicity against human SK-MEL cells assessed as cell viability after 48 hrs by neutral red uptake assay; type: cell-based; outline: as §1
[13] = system: Vero; test: Cytotoxicity against african green monkey Vero cells assessed as cell viability after 48 hrs by neutral red uptake assay; type: cell-based; conditions: chlorocebus sabaeus; outline: as §1
[14] = system: Staphylococcus aureus; test: Antibacterial activity against Staphylococcus aureus ATCC 29213 assessed as growth inhibition after 16-20 hrs by CLSI method; type: functional, organism-based
[15] = system: Staphylococcus aureus; test: Antibacterial activity against methicillin-resistant Staphylococcus aureus ATCC 33591 assessed as growth inhibition after 16-20 hrs by CLSI method; type: functional, organism-based
[16] = Selectivity index, ratio of cytotoxicity against human SKOV3 cells to IC50 for Cryptococcus neoformans ATCC 90113; type: toxicity, cell-based, SK-OV-3; conditions: read-out: Selectivity Index
[17] = system: Aspergillus fumigatus; test: Antifungal activity against Aspergillus fumigatus assessed as growth inhibition; type: functional, organism-based
[18] = Selectivity index, ratio of cytotoxicity against pig LLC-PK1 cells to IC50 for Cryptococcus neoformans ATCC 90113; type: toxicity, cell-based; conditions: read-out: Selectivity Index
[19] = system: BT-549; test: Cytotoxicity against human BT549 cells assessed as cell viability after 48 hrs by neutral red uptake assay; type: cell-based; conditions: bt-549, 48 h; outline: as §1
[20] = system: Pichia kudriavzevii; test: Antifungal activity against Candida krusei assessed as growth inhibition; type: functional, organism-based

Compound: CC(C)(C)OC(=O)N[C@@H](Cc1c[nH]c(-c2ccc(C(C)(C)C)cc2)n1)C(=O)N[C@@H](CCCNC(=N)N)C(=O)NCc1ccccc1
growth inhibition (GI) [1]: inactive
selectivity ratio [2]: > 4.1
growth inhibition (GI) [3]: inactive
Activity [4]: > 10 µg/mL
selectivity ratio [5]: > 4.1
Activity [6]: > 10 µg/mL
selectivity ratio [7]: > 4.1
MFC [8]: 2.5 µg/mL (≈ 3.95 µM)
MIC [8]: 2.5 µg/mL (≈ 3.95 µM)
IC50 [8]: 2.42 µg/mL (≈ 3.82 µM)
selectivity ratio [9]: > 4.1
Activity [10]: > 10 µg/mL
growth inhibition (GI) [11]: inactive
Activity [12]: > 10 µg/mL
Activity [13]: > 10 µg/mL
IC50 [14]: 5.95 µg/mL (≈ 9.4 µM)
MBC [14]: inactive
MIC [14]: 10 µg/mL (≈ 15.8 µM)
MBC [15]: inactive
MIC ([15]; Staphylococcus aureus, ATCC 33591): 20 µg/mL (≈ 31.6 µM)
IC50 ([15]; Staphylococcus aureus, ATCC 33591, read-out: IC50): 9.32 µg/mL (≈ 14.7 µM)
selectivity ratio [16]: > 4.1
growth inhibition (GI) [17]: inactive
selectivity ratio [18]: > 4.1
Activity [19]: > 10 µg/mL
growth inhibition (GI) [20]: inactive

Compound: COC(=O)[C@H](Cc1c[nH]c(-c2ccc(-c3ccccc3)cc2)n1)NC(=O)[C@@H](N)Cc1c[nH]c2ccccc12
growth inhibition (GI) [1]: inactive
selectivity ratio [2]: > 2.6
growth inhibition (GI) [3]: inactive
Activity [4]: > 10 µg/mL
selectivity ratio [5]: > 2.6
Activity [6]: > 10 µg/mL
selectivity ratio [7]: > 2.6
MFC [8]: 20 µg/mL (≈ 39.4 µM)
MIC [8]: 10 µg/mL (≈ 19.7 µM)
IC50 [8]: 3.82 µg/mL (≈ 7.53 µM)
selectivity ratio [9]: > 2.6
Activity [10]: > 10 µg/mL
growth inhibition (GI) [11]: inactive
Activity [12]: > 10 µg/mL
Activity [13]: > 10 µg/mL
selectivity ratio [16]: > 2.6
growth inhibition (GI) [17]: inactive
selectivity ratio [18]: > 2.6
Activity [19]: > 10 µg/mL
growth inhibition (GI) [20]: inactive

Compound: Cc1ccc(-c2nc(C[C@H](NC(=O)OC(C)(C)C)C(=O)N[C@@H](CCCNC(=N)N)C(=O)NCc3ccccc3)c[nH]2)cc1
growth inhibition (GI) [1]: inactive
selectivity ratio [2]: > 1.7
growth inhibition (GI) [3]: inactive
Activity [4]: > 10 µg/mL
selectivity ratio [5]: > 1.7
Activity [6]: > 10 µg/mL
selectivity ratio [7]: > 1.7
MFC [8]: 10 µg/mL (≈ 16.9 µM)
MIC [8]: 10 µg/mL (≈ 16.9 µM)
IC50 [8]: 6.04 µg/mL (≈ 10.2 µM)
selectivity ratio [9]: > 1.7
Activity [10]: > 10 µg/mL
growth inhibition (GI) [11]: inactive
Activity [12]: > 10 µg/mL
Activity [13]: > 10 µg/mL
selectivity ratio [16]: > 1.7
growth inhibition (GI) [17]: inactive
selectivity ratio [18]: > 1.7
Activity [19]: > 10 µg/mL
growth inhibition (GI) [20]: inactive

Compound: COc1ccc(-c2nc(C[C@H](NC(=O)OC(C)(C)C)C(=O)N[C@@H](CCCNC(=N)N)C(=O)NCc3ccccc3)c[nH]2)cc1
growth inhibition (GI) [1]: inactive
selectivity ratio [2]: > 1.7
growth inhibition (GI) [3]: inactive
Activity [4]: > 10 µg/mL
selectivity ratio [5]: > 1.7
Activity [6]: > 10 µg/mL
selectivity ratio [7]: > 1.7
MFC [8]: 10 µg/mL (≈ 16.5 µM)
MIC [8]: 10 µg/mL (≈ 16.5 µM)
IC50 [8]: 5.77 µg/mL (≈ 9.51 µM)
selectivity ratio [9]: > 1.7
Activity [10]: > 10 µg/mL
growth inhibition (GI) [11]: inactive
Activity [12]: > 10 µg/mL
Activity [13]: > 10 µg/mL
selectivity ratio [16]: > 1.7
growth inhibition (GI) [17]: inactive
selectivity ratio [18]: > 1.7
Activity [19]: > 10 µg/mL
growth inhibition (GI) [20]: inactive

Compound: Cc1ccc(-c2nc(C[C@H](N)C(=O)N[C@@H](CCCNC(=N)N)C(=O)NCc3ccccc3)c[nH]2)cc1
growth inhibition (GI) [1]: inactive
selectivity ratio [2]: > 4.7
growth inhibition (GI) [3]: inactive
Activity [4]: > 10 µg/mL
selectivity ratio [5]: > 4.7
Activity [6]: > 10 µg/mL
selectivity ratio [7]: > 4.7
MFC [8]: 2.5 µg/mL (≈ 5.1 µM)
MIC [8]: 2.5 µg/mL (≈ 5.1 µM)
IC50 [8]: 2.11 µg/mL (≈ 4.3 µM)
selectivity ratio [9]: > 4.7
Activity [10]: > 10 µg/mL
growth inhibition (GI) [11]: inactive
Activity [12]: > 10 µg/mL
Activity [13]: > 10 µg/mL
selectivity ratio [16]: > 4.7
growth inhibition (GI) [17]: inactive
selectivity ratio [18]: > 4.7
Activity [19]: > 10 µg/mL
growth inhibition (GI) [20]: inactive

The remaining compounds from weak to strong by MIC [8], led by results:

MIC [8]: 20 µg/mL (≈ 38.4 µM)
Compound: Cc1ccc(-c2nc(C[C@H](NC(=O)[C@@H](N)Cc3c[nH]c4ccccc34)C(=O)NCc3ccccc3)c[nH]2)cc1
growth inhibition (GI) [1]: inactive
selectivity ratio [2]: > 1.3
growth inhibition (GI) [3]: inactive
Activity [4]: > 10 µg/mL
selectivity ratio [5]: > 1.3
Activity [6]: > 10 µg/mL
selectivity ratio [7]: > 1.3
IC50 [8]: 7.84 µg/mL (≈ 15.1 µM)
selectivity ratio [9]: > 1.3
Activity [10]: > 10 µg/mL
growth inhibition (GI) [11]: inactive
Activity [12]: > 10 µg/mL
Activity [13]: > 10 µg/mL
selectivity ratio [16]: > 1.3
growth inhibition (GI) [17]: inactive
selectivity ratio [18]: > 1.3
Activity [19]: > 10 µg/mL
growth inhibition (GI) [20]: inactive

MIC [8]: 20 µg/mL (≈ 46.4 µM)
Compound: COC(=O)[C@H](Cc1c[nH]c(-c2ccccc2)n1)NC(=O)[C@@H](N)Cc1c[nH]c2ccccc12
growth inhibition (GI) [1]: inactive
selectivity ratio [2]: > 1.3
growth inhibition (GI) [3]: inactive
Activity [4]: > 10 µg/mL
selectivity ratio [5]: > 1.3
Activity [6]: > 10 µg/mL
selectivity ratio [7]: > 1.3
MFC [8]: 20 µg/mL (≈ 46.4 µM)
IC50 [8]: 7.97 µg/mL (≈ 18.5 µM)
selectivity ratio [9]: > 1.3
Activity [10]: > 10 µg/mL
growth inhibition (GI) [11]: inactive
Activity [12]: > 10 µg/mL
Activity [13]: > 10 µg/mL
selectivity ratio [16]: > 1.3
growth inhibition (GI) [17]: inactive
selectivity ratio [18]: > 1.3
Activity [19]: > 10 µg/mL
growth inhibition (GI) [20]: inactive

MIC [8]: 10 µg/mL (≈ 17.3 µM)
Compound: COC(=O)[C@H](CCCNC(=N)N)NC(=O)[C@H](Cc1c[nH]c(-c2ccc(-c3ccccc3)cc2)n1)NC(=O)OC(C)(C)C
growth inhibition (GI) [1]: inactive
selectivity ratio [2]: > 2
growth inhibition (GI) [3]: inactive
Activity [4]: > 10 µg/mL
selectivity ratio [5]: > 2
Activity [6]: > 10 µg/mL
selectivity ratio [7]: > 2
MFC [8]: 10 µg/mL (≈ 17.3 µM)
IC50 [8]: 4.91 µg/mL (≈ 8.5 µM)
selectivity ratio [9]: > 2
Activity [10]: > 10 µg/mL
growth inhibition (GI) [11]: inactive
Activity [12]: > 10 µg/mL
Activity [13]: > 10 µg/mL
selectivity ratio [16]: > 2
growth inhibition (GI) [17]: inactive
selectivity ratio [18]: > 2
Activity [19]: > 10 µg/mL
growth inhibition (GI) [20]: inactive

MIC [8]: 5 µg/mL (≈ 9.87 µM)
Compound: N[C@@H](Cc1c[nH]c2ccccc12)C(=O)N[C@@H](Cc1c[nH]c(-c2ccccc2)n1)C(=O)NCc1ccccc1
growth inhibition (GI) [1]: inactive
selectivity ratio [2]: > 4.9
growth inhibition (GI) [3]: inactive
Activity [4]: > 10 µg/mL
selectivity ratio [5]: > 4.9
Activity [6]: > 10 µg/mL
selectivity ratio [7]: > 4.9
MFC [8]: 5 µg/mL (≈ 9.87 µM)
IC50 [8]: 2.04 µg/mL (≈ 4.03 µM)
selectivity ratio [9]: > 4.9
Activity [10]: > 10 µg/mL
growth inhibition (GI) [11]: inactive
Activity [12]: > 10 µg/mL
Activity [13]: > 10 µg/mL
selectivity ratio [16]: > 4.9
growth inhibition (GI) [17]: inactive
selectivity ratio [18]: > 4.9
Activity [19]: > 10 µg/mL
growth inhibition (GI) [20]: inactive

MIC [8]: 2.5 µg/mL (≈ 4.53 µM)
Compound: COC(=O)[C@H](CCCNC(=N)N)NC(=O)[C@H](Cc1c[nH]c(-c2cccc3ccccc23)n1)NC(=O)OC(C)(C)C
growth inhibition (GI) [1]: inactive
selectivity ratio [2]: > 8
growth inhibition (GI) [3]: inactive
Activity [4]: > 10 µg/mL
selectivity ratio [5]: > 8
Activity [6]: > 10 µg/mL
selectivity ratio [7]: > 8
MFC [8]: 2.5 µg/mL (≈ 4.53 µM)
IC50 [8]: 1.25 µg/mL (≈ 2.27 µM)
selectivity ratio [9]: > 8
Activity [10]: > 10 µg/mL
growth inhibition (GI) [11]: inactive
Activity [12]: > 10 µg/mL
Activity [13]: > 10 µg/mL
selectivity ratio [16]: > 8
growth inhibition (GI) [17]: inactive
selectivity ratio [18]: > 8
Activity [19]: > 10 µg/mL
growth inhibition (GI) [20]: inactive
